The target in test [1] is Tiam1 PDZ domain (wild-type) (Homo sapiens, UniProt Q13009). Type of test: binding. The settings on record: for Kd: SD; for ΔGb (free energy of binding): calculated from the dissociation constant, error by error propagation, 25 °C; for ΔΔGb: ΔΔGb = ΔGb(Core) − ΔGb(peptide); for Σ Singles: sum of the ΔΔGb of the two single-mutant peptides; for binding to the Tiam1 PDZ domain (in words): unpublished data of the authors. Summed up:
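His6-tagged Tiam1 PDZ domain expressed in E. coli BL21(DE3), purified by nickel-chelate and size-exclusion chromatography, tag removed with rTEV. N-terminally dansylated peptides (2 or 5 μM) in 20 mM PO4, 50 mM NaCl, 0.5 mM EDTA, pH 6.8, at 25 °C; PDZ added in 20–30 steps. Anisotropy read at λex 340/λem 555 nm and fit hyperbolically. Triplicate titrations, mean Kd ± standard deviation.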

The next test addresses T1, Tiam2 PDZ domain (Homo sapiens, UniProt Q8IVF5).
T1 sequence (Q8IVF5 890-976 limits assumed): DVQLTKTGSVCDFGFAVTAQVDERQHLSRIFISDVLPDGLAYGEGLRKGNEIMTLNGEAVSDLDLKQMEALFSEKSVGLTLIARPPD
Nature of the test: Peptide binding to the Tiam2 PDZ domain. Conditions: unpublished data of the authors.

The target in another test is Model peptide. The settings on record: cited from earlier work.
Another test concerns the target T2, KP-4E-Sdc1 peptide.
T2 chain: Dansyl-QEEYYA
Nature of the test: fluorescence anisotropy. Background: Fluorescence polarisation rises when a labelled molecule tumbles more slowly, as on binding a larger partner.

“And” between values parts separate entries of the source, which are not always exact repeats. Identical values can stand only once. Ends that are not written are not given here. Peptide text beside a SMILES is read from it. * marks the point of attachment. Dansyl = CN(C)c1cccc2c(S(=O)(=O)*)cccc12

Chain of Tiam1 PDZ domain (wild-type) (Q13009 841-930 limits assumed): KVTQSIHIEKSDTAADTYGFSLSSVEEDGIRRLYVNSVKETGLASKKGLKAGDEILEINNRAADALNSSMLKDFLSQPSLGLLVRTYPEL

Regarding `C[C@H](NC(=O)[C@H](Cc1ccccc1)NC(=O)[C@H](Cc1ccc(O)cc1)NC(=O)[C@H](CCC(=O)O)NC(=O)[C@H](CCCCN)NC(=O)[C@H](CCC(N)=O)NC(=O)[C@H](CO)NC(=O)[C@H](CO)NS(=O)(=O)c1cccc2c(N(C)C)cccc12)C(=O)O` [YP−1F–Caspr4] (Dansyl-SSQKEYFA-OH), in test [1], the affinity, expressed as Kd, was 60.1 ± 0.6 µM; the “ΔGb (free energy of binding)” value was -5.75 ± 0.01 kcal/mol; the ΔΔGb is -0.40 ± 0.05 kcal/mol.

Turning to “SSRKEYYACOOH [Model peptide, reference compound]”, in test [1], the “ΔGb (free energy of binding)” value was -5.38 ± 0.05 kcal/mol.

As for `C[C@H](NC(=O)[C@H](Cc1ccc(O)cc1)NC(=O)[C@H](Cc1ccc(O)cc1)NC(=O)[C@H](CCC(=O)O)NC(=O)[C@H](CCC(=O)O)NC(=O)[C@H](CCC(N)=O)NC(=O)[C@H](CO)NC(=O)[C@H](CO)NS(=O)(=O)c1cccc2c(N(C)C)cccc12)C(=O)O` [KP−4E–Sdc1] (Dansyl-SSQEEYYA-OH), in test [1], the affinity, expressed as Kd, was 40 ± 2 µM; the “ΔGb (free energy of binding)” value was -5.99 ± 0.06 kcal/mol; the ΔΔGb was -0.65 ± 0.07 kcal/mol.

Turning to TKQEEFYACOOH [Syndecan1], in test [1], the “ΔGb (free energy of binding)” value is -6.23 ± 0.03 kcal/mol, the “Σ Singles” value is -0.71 ± 0.11 kcal/mol, the “binding to the Tiam1 PDZ domain (in words)” value is on record as “bound the Tiam1 PDZ domain” and the ΔΔGb is -0.88 ± 0.06 kcal/mol.

As for `CN(C)c1cccc2c(S(=O)(=O)N[C@@H](CO)C(=O)N[C@@H](CO)C(=O)N[C@@H](CCC(N)=O)C(=O)N[C@@H](CCCCN)C(=O)N[C@@H](CCC(=O)O)C(=O)N[C@@H](Cc3ccc(O)cc3)C(=O)N[C@@H](Cc3ccc(O)cc3)C(=O)N[C@@H](Cc3ccccc3)C(=O)O)cccc12` [AP0F–Caspr4] (Dansyl-SSQKEYYF-OH), in test [1], the Kd (as a rule, the free concentration of one partner at which half of the binding sites on the other are occupied at equilibrium, for simple one-to-one binding) is 89 ± 5 µM; the “ΔGb (free energy of binding)” value is -5.52 ± 0.06 kcal/mol; the ΔΔGb is -0.17 ± 0.08 kcal/mol.

Take `C[C@H](NC(=O)[C@H](Cc1ccc(O)cc1)NC(=O)[C@H](Cc1ccccc1)NC(=O)[C@H](CCC(=O)O)NC(=O)[C@H](CCCCN)NC(=O)[C@H](CCC(N)=O)NC(=O)[C@H](CO)NC(=O)[C@H](CO)NS(=O)(=O)c1cccc2c(N(C)C)cccc12)C(=O)O` [YP−2F–Sdc1] (Dansyl-SSQKEFYA-OH): in test [1], the dissociation constant (Kd) turned out to be 106 ± 7 µM, the “ΔGb (free energy of binding)” value is -5.42 ± 0.07 kcal/mol and the ΔΔGb was -0.07 ± 0.08 kcal/mol.

Take “NKDKEYYVCOOH [Neurexin1, reference compound]”: the “binding to the Tiam2 PDZ domain (in words)” value on Tiam2 PDZ domain is reported as “bound the PDZ domain tightly”.

In the case of Tiam1 PDZ (from UniProt Q13009), the Kd with Model peptide was 112 µM.

`CN(C)c1cccc2c(S(=O)(=O)N[C@@H](CCC(=O)O)C(=O)N[C@@H](CC(N)=O)C(=O)N[C@@H](CCC(N)=O)C(=O)N[C@@H](CCCCN)C(=O)N[C@@H](CCC(=O)O)C(=O)N[C@@H](Cc3ccc(O)cc3)C(=O)N[C@@H](Cc3ccccc3)C(=O)N[C@@H](Cc3ccccc3)C(=O)O)cccc12` [Caspr4] (Dansyl-ENQKEYFF-OH): in test [1], the Kd was determined as 19 ± 0.4 µM, the “ΔGb (free energy of binding)” value is -6.43 ± 0.02 kcal/mol, the “Σ Singles” value was -0.57 ± 0.09 kcal/mol and the “binding to the Tiam1 PDZ domain (in words)” value was “bound the Tiam1 PDZ domain”. The molecule also had a ΔΔGb in test [1] of -1.09 ± 0.05 kcal/mol. Further, the “ΔΔΔGint (interaction energy, double-mutant cycle)” value in test [1] (double-mutant cycle of evolved peptides: Core, two single mutants, double mutant) was -0.51 kcal/mol and -0.51 ± 0.08 kcal/mol. The “binding to the Tiam2 PDZ domain (in words)” value at Tiam2 PDZ domain is “bound the PDZ domain tightly”.

B1: Tiam1 PDZ (protein)
chain: VTQSIHIEKSDTAADTYGFSLSSVEEDGIRRLYVNSVKETGLASKKGLKAGDEILEINNRAADALNSSML
Consider B1, for which the equilibrium dissociation constant (Kd) in the test with KP-4E-Sdc1 peptide was 40 µM.
